Assay results taken from publication PMC10206482 (RSC Advances, 2023).
Values after ≈ are worked out from the molar mass of the structure shown.

Experiments:
[1] = system: Michigan Cancer Foundation-7 breast cancer (MCF-7); assay: MTT antiproliferative assay, MCF-7; format: cell-based; conditions: Homo sapiens, MCF7, read-out: Michigan cancer foundation-7 breast cancer (MCF-7) IC50
Outline: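 Human MCF-7 breast cancer cells were exposed to the test compound at 0.1, 1, 10 and 100 μM, with Taxol as positive reference. Viability was read by MTT and plotted as % cell viability against concentration (μM). IC50 is the concentration giving 50% growth inhibition relative to untreated control cells, taken from the dose–response curve.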

human hepatoma (Huh-7) = assay: MTT antiproliferative assay, Huh-7; format: cell-based; conditions: Huh-7, read-out: Human hepatoma (Huh-7) IC50
Outline: (§1)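 Colorimetric MTT viability readout, run in parallel on human Huh-7 hepatoma, A549 lung adenocarcinoma and MCF-7 breast cancer cells, and on MDCK canine kidney cells as the non-cancerous model. Test compound at four concentrations (0.1, 1, 10, 100 μM), with Taxol as the positive reference. % viability was plotted against concentration, and IC50 was derived as 50% growth inhibition relative to untreated control.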

[2] = system: lung cell cancer adenocarcinoma (A549); assay: MTT antiproliferative assay, A549; format: cell-based; conditions: Homo sapiens, A549, read-out: Lung cell cancer adenocarcinoma (A549) IC50
Outline: as §1

tubulin = assay: Tubulin polymerization assay; format: biochemical; conditions: for Inhibition (%) of tubulin polymerisation: in vitro tubulin inhibition assay; for IC50: read-out: IC50 tubulin polymerisation; for IC50 / IC50 tubulin polymerisation: as printed in Table 2 and results text
Outline: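 Turbidimetric tubulin polymerization, using tubulin at 4 mg ml⁻¹. Test compound came from a 2 mM DMSO stock, diluted with water to final 0.1, 1, 10 and 100 μM. Polymerization was started by moving the reaction from 4 °C to a pre-warmed 37 °C plate. Absorbance at 340 nm was followed kinetically at 37 °C (0.5 cm pathlength). CA-4 served as reference.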

mammary tumors = assay: In vivo DMBA-induced breast cancer model: tumor size and histopathology; set-up: species or system Wistar rats; conditions: after treatment, 2 mg per kg per week
(A549) cells = assay: Morphological assessment of A549 cells; format: cell-based, human; conditions: 100 μM, 48 h, compared to untreated control
Outline: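 Living cells were examined by inverted light microscopy for morphology changes, after exposure to test compound. Comparators were an untreated control and a Taxol-treated positive control.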

[3] = Body weight of tumor-bearing rats during treatment; format: in vivo, Wistar rats; conditions: 2 mg per kg per week, day 0 to day 42

SMILES	IC50 [1] [µM]	IC50 (human hepatoma (Huh-7)) [µM]	IC50 [2] [µM]	IC50 (tubulin) [µM]	IC50 tubulin polymerisation (tubulin) [µg/mL]	Inhibition (%) of tubulin polymerisation (tubulin) [%]	Histopathology of mammary gland (H&E): inflammatory cells infiltrates (mammary tumors)	Morphological assessment of cells ((A549) cells)	Effect on rats' body weights [3]
CC(=O)N1CC2=C(OC(N)=C(C#N)C2c2ccc(Cl)cc2)/C(=C/c2ccc(Cl)cc2)C1 (stereo not shown) [3c, (E)-6-Acetyl-2-amino-3-cyano-8-(4-chlorobenzylidene)-4-(4-chlorophenyl)-5,6,7,8-tetrahydro-4H-pyrano[3,2-c]pyridine]	6.38	17.7	61.2						
CCOc1cc(/C=C2\CN(C(C)=O)CC3=C2NC(=S)NC3c2ccc(O)c(OCC)c2)ccc1O (stereo not shown) [4b, (E)-6-Acetyl-8-(3-ethoxy-4-hydroxybenzylidene)-4-(3-ethoxy-4-hydroxyphenyl)-1,3,4,5,7,8-hexahydro-2H-pyrido[4,3-d]pyrimidin-2-thione]	16	7.27	42.3						
COc1cc(/C=C2\CN(C(C)=O)CC3=C2NC(=S)NC3c2ccc(O)c(OC)c2)ccc1O (stereo not shown) [4a, (E)-6-Acetyl-8-(4-hydroxy-3-methoxybenzylidene)-4-(4-hydroxy-3-methoxyphenyl)-1,3,4,5,7,8-hexahydro-2H-pyrido[4,3-d]pyrimidin-2-thione]	8.01	2.48	46.9						
CCOc1cc(/C=C2\CN(C(C)=O)CC3=C2OC(N)=C(C#N)C3c2ccc(O)c(OCC)c2)ccc1O (stereo not shown) [3b, (E)-6-Acetyl-2-amino-3-cyano-4-(3-ethoxy-4-hydroxy-phenyl)-8-(3-ethoxy-4-hydroxy-benzylidene)-5,6,7,8-tetrahydro-4H-pyrano[3,2-c]pyridine]	6.13	6.54	15.5	4.03	4.03 (≈ 8 µM)	81	intensity of inflammatory cells infiltrates decreased	apparent cell toxicity	did not have a significant effect
COc1cc(/C=C2\CN(C(C)=O)CC3=C2OC(N)=C(C#N)C3c2ccc(O)c(OC)c2)ccc1O (stereo not shown) [3a, (E)-6-Acetyl-2-amino-3-cyano-8-(4-hydroxy-3-methoxybenzylidene)-4-(4-hydroxy-3-methoxyphenyl)-5,6,7,8-tetrahydro-4H-pyrano[3,2-c]pyridine]	8.87	3.88	31.6	15.6		79			
CC(=O)N1CC2=C(OC(N)=C(C#N)C2/C=C/c2ccccc2)/C(=C/C=C/c2ccccc2)C1 (stereo not shown) [3d, (E)-6-Acetyl-2-amino-3-cyano-8-((E)-3-phenylallylidene)-4-((E)-styryl)-5,6,7,8-tetrahydro-4H-pyrano[3,2-c]pyridine]		20.7							

More lines, main results first:

IC50 [1] [µM]	IC50 (human hepatoma (Huh-7)) [µM]	IC50 [2] [µM]	IC50 (tubulin) [µM]	IC50 tubulin polymerisation (tubulin) [µg/mL]	SMILES	Inhibition (%) of tubulin polymerisation (tubulin) [%]	Histopathology of mammary gland (H&E): inflammatory cells infiltrates (mammary tumors)	Morphological assessment of cells ((A549) cells)	Effect on rats' body weights [3]
5.27	5.47	20.3	6.06		COc1cc(/C=C2\CN(C(C)=O)CC3C2=NN(c2ccccc2)C3c2ccc(O)c(OC)c2)ccc1O (stereo not shown) [5a, (E)-5-Acetyl-7-(4-hydroxy-3-methoxybenzylidene)-3-(4-hydroxy-3-methoxyphenyl)-2-phenyl-2,3,3a,4,6,7-hexahydro-5H-pyrazolo[4,3-c]pyridine]	76			
12.3	6.68	38.1			CC(=O)O[C@H]1C(=O)[C@@]2(C)[C@H]([C@H](OC(=O)c3ccccc3)[C@]3(O)C[C@H](OC(=O)[C@H](O)[C@@H](NC(=O)c4ccccc4)c4ccccc4)C(C)=C1C3(C)C)[C@]1(OC(C)=O)CO[C@@H]1C[C@@H]2O [Taxol, reference compound]		intensity of inflammatory cells infiltrates decreased	apparent cell toxicity	did not have a significant effect
9.04	2.23	15.2	12.6		CCOc1cc(/C=C2\CN(C(C)=O)CC3C2=NN(c2ccccc2)C3c2ccc(O)c(OCC)c2)ccc1O (stereo not shown) [5b, (E)-5-Acetyl-7-(3-ethoxy-4-hydroxybenzylidene)-3-(3-ethoxy-4-hydroxyphenyl)-2-phenyl-2,3,3a,4,6,7-hexahydro-5H-pyrazolo[4,3-c]pyridine]	70			
